Active and inactive are the calls of the source. The rule behind the calls is not given here.
How the values were obtained:
Mus musculus [1] = assay: Toxicity in CD-1 mouse at 300 mg/kg, ip; format: organism-based; design: dose 300 mg/kg, route intraperitoneal; settings: in vivo
Mus musculus [2] = assay: Induction of interferon level in CD-1 mouse serum at 100 mg/kg, ip after 18 to 20 hrs by vesicular stomatitis virus plaque reduction assay; format: functional, organism-based; design: dose 100 mg/kg
In short: (§1)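 Dosing was oral or ip in 15-g female CD-1 mice, at least three per dose level, with compound in sterile distilled water as a solution or suspension. Pooled sera were collected 18–20 hr after dosing. Interferon units/ml were quantified by a plaque reduction assay on mouse L cells with vesicular stomatitis virus challenge, run against an NIAID reference mouse interferon standard.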

Mus musculus [3] = assay: Induction of interferon level in CD-1 mouse serum at 17 mg/kg, ip after 18 to 20 hrs by vesicular stomatitis virus plaque reduction assay; format: functional, organism-based; design: dose 17 mg/kg; in short: as §1
Mus musculus [4] = assay: Induction of interferon level >= 32 units/mL in ip dosed CD-1 mouse serum after 18 to 20 hrs by vesicular stomatitis virus plaque reduction assay; format: functional; settings: CD-1, Serum, read-out: MED
In short: (§2)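 Female CD-1 mice (15 g; at least three per dose) received compound dissolved or suspended in sterile distilled water, orally or ip. They were bled 18–20 hr later and sera pooled. Interferon was titrated by plaque reduction in mouse L cells challenged with vesicular stomatitis virus, with an NIAID reference mouse interferon standard. MED was the lowest dose giving ≥32 units/ml. Top doses were 400 mg/kg po and 300 mg/kg ip.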

Mus musculus [5] = assay: Induction of interferon level >= 32 units/mL in po dosed CD-1 mouse serum after 18 to 20 hrs by vesicular stomatitis virus plaque reduction assay; format: functional; settings: CD-1, Serum, read-out: MED; in short: as §2
Mus musculus [6] = assay: Acute toxicity in CD-1 mouse at 250 mg/kg, ip; format: organism-based; design: dose 250 mg/kg, route intraperitoneal; settings: in vivo
Mus musculus [7] = assay: Acute toxicity in CD-1 mouse at 1600 mg/kg, po; format: organism-based; design: dose 1600 mg/kg, route oral; settings: in vivo
Mus musculus [8] = assay: Induction of interferon level in CD-1 mouse serum at 400 mg/kg, po after 18 to 20 hrs by vesicular stomatitis virus plaque reduction assay; format: functional, organism-based; design: dose 400 mg/kg; in short: as §1
Mus musculus [9] = assay: Induction of interferon level in CD-1 mouse serum at 50 mg/kg, ip after 18 to 20 hrs by vesicular stomatitis virus plaque reduction assay; format: functional, organism-based; design: dose 50 mg/kg; in short: as §1
Mus musculus [10] = assay: Induction of interferon level in CD-1 mouse serum at 9 mg/kg, ip after 18 to 20 hrs by vesicular stomatitis virus plaque reduction assay; format: functional, organism-based; design: dose 9 mg/kg; in short: as §1
Mus musculus [11] = assay: Induction of interferon level in CD-1 mouse serum at 300 mg/kg, ip after 18 to 20 hrs by vesicular stomatitis virus plaque reduction assay; format: functional, organism-based; design: dose 300 mg/kg; in short: as §1
Mus musculus [12] = assay: Induction of interferon level in CD-1 mouse serum at 100 mg/kg, po after 18 to 20 hrs by vesicular stomatitis virus plaque reduction assay; format: functional, organism-based; design: dose 100 mg/kg; in short: as §1
Mus musculus [13] = assay: Induction of interferon level in CD-1 mouse serum at 200 mg/kg, po after 18 to 20 hrs by vesicular stomatitis virus plaque reduction assay; format: functional, organism-based; design: dose 200 mg/kg; in short: as §1
Mus musculus [14] = assay: Toxicity in CD-1 mouse at 400 mg/kg, po; format: organism-based; design: dose 400 mg/kg, route oral; settings: in vivo
Mus musculus [15] = species on record: Mus musculus; assay: Acute toxicity in CD-1 mouse; format: organism-based; settings: in vivo

Row | SMILES | Activity (Mus musculus [1]) | Activity (Mus musculus [2]) | other results
1 | Cc1nn(C)c2nc3ccccc3c(NCCCN3CCCC3=O)c12.Cl | Toxic | inactive | 
2 | Cc1nn(CCCN(C)C)c2nc3ccccc3c(Cl)c12.Cl | Toxic |  | Activity (Mus musculus [3]): inactive
3 | Cc1cccc2c(NCCCN(C)C)c3c(C)nn(C)c3nc12.Cl | Toxic | inactive | 
4 | Cc1nn(CCCN(C)C)c2nc3ccccc3cc12.Cl | Toxic | inactive | 
5 | Cc1nn(C)c2nc3ccccc3c(NCCCN(C)C)c12.Cl |  |  | minimal effective dose (Mus musculus [4]): 100 mg/kg; minimal effective dose (Mus musculus [5]): 200 mg/kg; Activity (Mus musculus [6]): Toxic; Activity (Mus musculus [7]): Toxic
6 | Cc1nn(C)c2nc3ccc(I)cc3c(NCCCN(C)C)c12.Cl | Toxic | inactive | minimal effective dose (Mus musculus [5]): ≥ 400 mg/kg
7 | Cc1nn(C)c2nc3ccccc3c(NCCCN3CCCCC3)c12.Cl | Toxic | inactive | minimal effective dose (Mus musculus [5]): 200 mg/kg
8 | Cc1nn(C)c2nc3ccccc3c(NCCCN3CCOCC3)c12.Cl |  |  | minimal effective dose (Mus musculus [4]): 300 mg/kg; Activity (Mus musculus [8]): inactive
9 | Cc1nn(C)c2nc3ccccc3c(OCCCN(C)C)c12.Cl | Toxic |  | Activity (Mus musculus [9]): inactive
10 | Cc1nn(C)c2nc3ccccc3c(NCCN3CCCC3)c12.Cl | Toxic | inactive | 
11 | Cc1nn(C)c2nc3c(c(NCCCN(C)C)c12)CCCC3 |  | inactive | Activity (Mus musculus [8]): inactive
12 | Cc1nn(CCCN(C)C)c2nc3ccccc3c(NCCCN(C)C)c12.Cl | Toxic | inactive | Activity (Mus musculus [8]): inactive
13 | Cc1nn(C(C)C)c2nc3ccccc3c(NCCCN(C)C)c12.Cl | Toxic |  | Activity (Mus musculus [9]): inactive
14 | Cc1nn(CCNCCCN(C)C)c2nc3ccccc3c(NCCCN(C)C)c12.Cl | Toxic |  | Activity (Mus musculus [10]): inactive
15 | CCn1nc(C)c2c(NCCCN(C)C)c3ccccc3nc21.Cl | Toxic | inactive | Activity (Mus musculus [11]): inactive; Activity (Mus musculus [8]): inactive
16 | Cc1nn(C)c2nc3ccccc3c(NC3CC3)c12.Cl | Toxic |  | Activity (Mus musculus [12]): inactive
17 | Cc1nn(C)c2nc3cc(C(F)(F)F)ccc3c(NCCCN(C)C)c12.Cl | Toxic | inactive | 
18 | CCC1CCC(C)N(CCCNc2c3ccccc3nc3c2c(C)nn3C)C1.Cl (centres undefined) | Toxic | inactive | 
19 | COc1cc2nc3c(c(C)nn3C)c(NCCCN(C)C)c2c(OC)c1OC.Cl |  |  | Activity (Mus musculus [13]): inactive; Activity (Mus musculus [14]): Toxic
20 | Cc1nn(C)c2nc3ccc([N+](=O)[O-])cc3c(NCCCN(C)C)c12.Cl | Toxic | inactive | 
21 | Cc1nn(C)c2nc3ccccc3c(N3CCC(CCN(C)C)CC3)c12.Cl | Toxic |  | Activity (Mus musculus [9]): inactive

Row | SMILES | Activity (Mus musculus [1]) | Activity (Mus musculus [2]) | other results
22 | Cc1nn(C)c2nc3ccccc3c(NCCCNC34CC5CC(CC(C5)C3)C4)c12.Cl | Toxic |  | Activity (Mus musculus [12]): inactive
23 | CCc1n[nH]c2nc3ccccc3c(NCCCN(C)C)c12.Cl | Toxic | inactive | 
24 | CCc1ccc2nc3c(c(C)nn3C)c(NCCCN(C)C)c2c1.Cl | Toxic | inactive | minimal effective dose (Mus musculus [5]): 200 mg/kg
25 | Cc1nn(C)c2nc3ccccc3c(NCCC3CCCN3C)c12.Cl (centres undefined) | Toxic | inactive | 
26 | CCc1ccc2c(NCCCN(C)C)c3c(C)nn(C)c3nc2c1.Cl | Toxic | inactive | minimal effective dose (Mus musculus [5]): 200 mg/kg
27 | Cc1cccc2nc3c(c(C)nn3C)c(NCCCN(C)C)c12.Cl | Toxic | inactive | Activity (Mus musculus [8]): inactive
28 | CCCCN(CCCC)CCCNc1c2ccccc2nc2c1c(C)nn2C.Cl | Toxic | inactive | 
29 | Cc1nn(CC(F)(F)F)c2nc3ccccc3c(NCCCN(C)C)c12.Cl | Toxic | inactive | 
30 | COc1ccc2nc3c(c(C)nn3C)c(NCCCN(C)C)c2c1.Cl | Toxic | inactive | minimal effective dose (Mus musculus [5]): 200 mg/kg
31 | CCc1nn(C)c2nc3ccccc3c(NCCCN(C)C)c12.Cl | Toxic | inactive | minimal effective dose (Mus musculus [5]): 200 mg/kg
32 | Cc1nn(Cc2ccccc2)c2nc3ccccc3c(NCCCN(C)C)c12.Cl | Toxic | inactive | 
33 | Cc1ccc2c(NCCCN(C)C)c3c(C)nn(C)c3nc2c1.Cl |  |  | minimal effective dose (Mus musculus [4]): 50 mg/kg; minimal effective dose (Mus musculus [5]): 50 mg/kg; Activity (Mus musculus [8]): inactive; Activity (Mus musculus [15]): Toxic
34 | Cc1nn(C)c2nc3ccccc3c(NCc3cccnc3)c12.Cl | Toxic | inactive | 
35 | Cc1nn(C)c2nc3ccccc3c(NCCc3ccccn3)c12.Cl | Toxic |  | Activity (Mus musculus [9]): inactive
36 | Cc1nn(C)c2nc3ccccc3c(SCCCN(C)C)c12.Cl | Toxic |  | Activity (Mus musculus [9]): inactive; Activity (Mus musculus [13]): inactive
37 | Cc1nn(C)c2nc3ccc(Cl)cc3c(NCCCN(C)C)c12.Cl | Toxic | inactive | 
38 | Cc1nn(C)c2nc3ccccc3c(NCCc3ccncc3)c12.Cl | Toxic |  | Activity (Mus musculus [10]): inactive; Activity (Mus musculus [3]): inactive
39 | CCOC(=O)c1cnc2c(c(C)nn2C)c1NCCCN(C)C |  |  | Activity (Mus musculus [12]): inactive
40 | COC(=O)Cn1nc(C)c2c(NCCCN(C)C)c3ccccc3nc21.Cl | Toxic | inactive | 
41 | CN(C)CCCNc1c2ccccc2nc2ccccc12.Cl |  |  | minimal effective dose (Mus musculus [4]): ≥ 300 mg/kg; Activity (Mus musculus [8]): inactive
42 | COc1ccc(Cl)c2c(NCCCN(C)C)c3c(C)nn(C)c3nc12.Cl |  |  | Activity (Mus musculus [12]): inactive; Activity (Mus musculus [14]): Toxic

— ChEMBL document CHEMBL3272265, “Interferon inducing activities of derivatives of 1,3-dimethyl-4-(3-dimethylaminopropylamino)-1H-pyrazolo(3,4-b)quinoline and related compounds” (J Med Chem, 1976)
